The source of these data is ChEMBL document CHEMBL2146377, “Rational design of 4-aryl-1,2,3-triazoles for indoleamine 2,3-dioxygenase 1 inhibition” (J Med Chem, 2012).

Activity calls are given as the source filed them. The calls are words filed in the database; no cut-off is given here.

For assay [1], the target named is Indoleamine 2,3-dioxygenase 1 (Mus musculus, UniProt P28776). Nature of the assay: Inhibition of mouse IDO1 in P815 clone 6 cells by HPLC analysis. The format is cell-based. Summed up:
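Murine mastocytoma P815 stably transfected cells were used: P815-mIDO1 clone 6 for mouse IDO1 and P815B-hIDO1 clone 6 for human IDO1. Cells with inhibitor were incubated at 37 °C until under 50% of tryptophan was consumed, as tracked in control wells by pDMAB absorbance at 480 nm. Supernatant was TCA-precipitated, and tryptophan and kynurenine were quantified by C18 HPLC. Values are the mean of ≥2 independent assays.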

Assay [2] addresses Tryptophan 2,3-dioxygenase (Mus musculus, UniProt P48776). The experiment in a line: Inhibition of mouse TDO in P815 clone 12 cells by HPLC analysis. The format is cell-based.
A further assay concerns HepG2. The experiment in a line: Cytotoxicity against human HepG2 cells after 24 hrs by MTS-PMS assay. The format is functional. To be noted: HepG2, 24 h, read-out: LD50 (the source's name). Summed up:
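Hep G2 cells (2 × 10⁴ per well) in IMDM with 10% FCS exposed to compound titrated 0.001–100 μM for 24 h at 37 °C; living cells counted by MTS/PMS assay; LD₅₀ reported as mean of at least two independent assays with standard deviation.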

The target of assay [3] is T1, Indoleamine 2,3-dioxygenase 1 (Homo sapiens, UniProt P14902). Nature of the assay: Inhibition of human IDO1 transfected in HEK293 clone 6 cells by HPLC analysis. The assay is classed as cell-based.
Target sequence in this assay (P14902 whole entry, looked up): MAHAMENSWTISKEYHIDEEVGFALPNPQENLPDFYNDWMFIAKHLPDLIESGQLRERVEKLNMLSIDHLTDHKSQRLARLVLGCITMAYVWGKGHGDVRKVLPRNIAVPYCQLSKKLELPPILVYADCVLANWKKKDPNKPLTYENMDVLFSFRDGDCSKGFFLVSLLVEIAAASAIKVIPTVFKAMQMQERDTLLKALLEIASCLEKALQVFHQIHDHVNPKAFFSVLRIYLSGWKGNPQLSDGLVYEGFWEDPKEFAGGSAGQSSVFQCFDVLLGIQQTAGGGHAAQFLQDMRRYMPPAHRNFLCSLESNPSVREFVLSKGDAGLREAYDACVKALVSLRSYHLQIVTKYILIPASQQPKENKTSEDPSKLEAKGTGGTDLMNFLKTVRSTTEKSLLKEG
The target of assay [4] is T1, Indoleamine 2,3-dioxygenase 1. Nature of the assay: Inhibition of human recombinant N-terminal His-tagged IDO1 (Ala2 to Gly403) overexpressed in Escherichia coli BL21 at pH 6.5 after 60 mins by HPLC analysis.
Target sequence in this assay (P14902 whole entry): as the sequence (P14902 whole entry, looked up) above
For assay [5] the target is unchanged. To be noted: at 1 mM.
Target sequence in this assay (P14902 whole entry, looked up): as above
The target of assay [6] is Tryptophan 2,3-dioxygenase (Homo sapiens, UniProt P48775). The experiment in a line: Inhibition of human TDO transfected in mouse P815B clone 19 cells by HPLC analysis. The assay is classed as cell-based.
Chain of Tryptophan 2,3-dioxygenase (Homo sapiens, UniProt P48775) (P48775 whole entry): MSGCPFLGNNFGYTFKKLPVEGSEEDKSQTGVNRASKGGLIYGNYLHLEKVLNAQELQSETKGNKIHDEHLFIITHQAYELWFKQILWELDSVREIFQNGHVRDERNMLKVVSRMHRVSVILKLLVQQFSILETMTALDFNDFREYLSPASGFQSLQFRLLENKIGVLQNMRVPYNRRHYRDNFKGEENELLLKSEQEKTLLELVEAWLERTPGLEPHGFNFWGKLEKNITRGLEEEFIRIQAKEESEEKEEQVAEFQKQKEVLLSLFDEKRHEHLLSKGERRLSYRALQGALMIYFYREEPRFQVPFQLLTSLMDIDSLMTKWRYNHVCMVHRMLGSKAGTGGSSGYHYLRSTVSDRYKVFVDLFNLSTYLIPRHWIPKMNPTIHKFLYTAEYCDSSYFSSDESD
Assay [7] deals with T1, Indoleamine 2,3-dioxygenase 1. The experiment in a line: Inhibition of human IDO1 transfected in mouse P815B clone-6 cells by HPLC analysis. The format is cell-based.
Target sequence in this assay (P14902 whole entry): as the sequence (P14902 whole entry, looked up) above

Chain of Tryptophan 2,3-dioxygenase (Mus musculus, UniProt P48776) (P48776 whole entry): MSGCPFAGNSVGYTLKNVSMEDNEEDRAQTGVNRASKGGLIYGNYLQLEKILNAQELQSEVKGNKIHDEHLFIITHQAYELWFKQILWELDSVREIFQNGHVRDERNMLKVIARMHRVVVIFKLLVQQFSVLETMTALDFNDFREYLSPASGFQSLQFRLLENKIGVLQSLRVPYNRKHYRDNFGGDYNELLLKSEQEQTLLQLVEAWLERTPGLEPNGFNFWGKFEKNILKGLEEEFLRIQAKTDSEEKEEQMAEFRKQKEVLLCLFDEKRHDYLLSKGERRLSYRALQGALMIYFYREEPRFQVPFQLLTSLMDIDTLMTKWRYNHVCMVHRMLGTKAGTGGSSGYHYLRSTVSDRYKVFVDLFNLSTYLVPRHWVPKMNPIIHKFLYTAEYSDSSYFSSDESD
Chain of Indoleamine 2,3-dioxygenase 1 (Mus musculus, UniProt P28776) (P28776 whole entry): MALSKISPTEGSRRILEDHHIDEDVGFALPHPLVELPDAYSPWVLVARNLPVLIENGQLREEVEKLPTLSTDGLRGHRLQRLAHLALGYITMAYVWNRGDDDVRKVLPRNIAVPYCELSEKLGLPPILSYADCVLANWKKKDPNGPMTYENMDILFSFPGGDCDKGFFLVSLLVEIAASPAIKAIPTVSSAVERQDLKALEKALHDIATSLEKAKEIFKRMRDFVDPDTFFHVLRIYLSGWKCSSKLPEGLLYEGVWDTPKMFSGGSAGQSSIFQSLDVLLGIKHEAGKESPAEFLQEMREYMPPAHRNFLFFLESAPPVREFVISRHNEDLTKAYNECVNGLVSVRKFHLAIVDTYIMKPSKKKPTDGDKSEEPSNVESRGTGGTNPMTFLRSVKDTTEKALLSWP

In the case of `Fc1ccc2c(/C=C/c3nnn[nH]3)c[nH]c2c1`, the IC50 was more than 100 µM in assay [1] and 17 µM in assay [2]. Further, the CC50 with HepG2 is more than 100 µM. Also, in assay [3], the inhibition result was “Active”.

With `FC(F)(F)c1ccc(-c2c[nH]nn2)cc1`, in assay [4], the IC50 is 2300 µM.

With `Cn1cc(-c2ccccc2)nn1`, the inhibition result in assay [5] was “inactive”.

For `Nc1nonc1C(=NO)Nc1ccc(F)c(Cl)c1`, the IC50 worked out at 60 µM in assay [2] and 70 µM in assay [6].

As to `Oc1ccccc1-c1c[nH]nn1`, the IC50 in assay [4] was 15 µM; in assay [1], 0.022 µM; in assay [7], 1.7 µM; in assay [2] it was more than 100 µM; in assay [6], more than 100 µM. The CC50 in the assay with HepG2 is more than 100 µM. For the same compound, the inhibition result in assay [3] was “Active”.

In the case of `Brc1ccccc1-c1c[nH]nn1`, the IC50 in assay [4] was 6.4 µM; in assay [1] it was 0.034 µM; in assay [7], 2.6 µM; in assay [2], more than 100 µM; in assay [6] it was more than 100 µM.

On to `FC(F)(F)c1cccc(-c2c[nH]nn2)c1`, for which the IC50 in assay [4] was 6 µM; in assay [1] it was 0.07 µM; in assay [7], 9 µM; in assay [2] it was more than 100 µM; in assay [6], more than 100 µM. For the same compound, the CC50 in the assay with HepG2 was more than 100 µM. The inhibition entry in assay [3] is “Active”.

In the case of `CCn1cc(-c2ccccc2)nn1`, in assay [5], the inhibition result was “inactive”.

On to `Fc1ccc(-c2cnn[nH]2)cc1`, for which the CC50 in the assay with HepG2 is more than 100 µM. Also, the inhibition entry in assay [3] was “Active”.

Regarding `Cc1cccc(-c2c[nH]nn2)c1`, the IC50 in assay [4] is 22 µM; in assay [1], 0.12 µM; in assay [7], 7 µM; in assay [2], more than 100 µM; in assay [6], more than 100 µM. In the assay with HepG2, the CC50 is more than 100 µM. The inhibition result in assay [3] is “Active”.

With `Oc1ccc(Cl)cc1-c1c[nH]nn1`, the results for the IC50 in assay [1], in assay [2] and in assay [6] were 0.002 µM, more than 100 µM and more than 100 µM, respectively. Further, the CC50 in the assay with HepG2 was more than 100 µM. Besides, the inhibition result in assay [3] is “Active”.

As to `Cn1nncc1-c1cccc(Cl)c1`, the inhibition result in assay [5] is “inactive”.

Regarding `c1cc(-c2c[nH]cn2)ccn1`, the IC50 in assay [4] is 1800 µM.

On to `CCn1nncc1-c1ccccc1`, for which the inhibition result in assay [5] is “inactive”.

For `Cc1ccc(-c2c[nH]nn2)cc1`, the IC50 in assay [4] stood at 1000 µM.

Take `CCCCn1cc(-c2ccccc2)nn1`: in assay [5], the inhibition entry was “inactive”.

With `Oc1cccc(-c2c[nH]nn2)c1`, the IC50 in assay [4] is 310 µM; in assay [1], 1.3 µM; in assay [7] it was more than 100 µM; in assay [2], more than 100 µM; in assay [6], more than 100 µM. The CC50 in the assay on HepG2 is more than 100 µM. In addition, the inhibition result in assay [3] is “Active”.

Consider `c1ccc(-c2ccncc2)cc1`, for which, in assay [5], the inhibition result is “inactive”.

On to `Cn1nncc1-c1ccccc1`, for which, in assay [5], the inhibition result is “inactive”.

Regarding `CCCCn1nncc1-c1ccccc1`, the inhibition entry in assay [5] is “inactive”.

For the compound `CCc1cccc(-c2c[nH]nn2)c1`, the IC50 was 13 µM in assay [4]; 0.03 µM in assay [1]; 1.1 µM in assay [7]; more than 100 µM in assay [2]; more than 100 µM in assay [6]. Also, the CC50 in the assay with HepG2 is more than 100 µM. Besides, the inhibition entry in assay [3] was “Active”.

With `Oc1ccccc1-c1ccno1`, the inhibition result in assay [5] is “inactive”.

Regarding `Cc1c(Cl)cccc1-c1c[nH]nn1`, the IC50 in assay [4] turned out to be 72 µM.

As to `Cc1ccc(N)cc1-c1c[nH]nn1`, the IC50 in assay [4] was 3200 µM.

Regarding `Nc1nonc1/C(=N/O)Nc1ccc(F)c(Cl)c1`, the CC50 with HepG2 is more than 100 µM. The inhibition entry in assay [3] was “Active”.

Regarding `O=Cc1ccccc1-c1c[nH]nn1`, the IC50 in assay [4] was determined as 1300 µM.

In the case of `Clc1ccccc1-c1cnn[nH]1`, the CC50 with HepG2 is more than 100 µM. Further, the inhibition result in assay [3] is “Active”.

As to `Brc1ccccc1-c1cnn[nH]1`, in the assay with HepG2, the CC50 was more than 100 µM. For the same compound, the inhibition result in assay [3] is “Active”.

For the compound `Cc1ccccc1-c1c[nH]nn1`, the half-inhibitory concentration (IC50) in assay [4] is 39 µM; in assay [1] it was 1.7 µM; in assay [7], more than 100 µM; in assay [2] it was more than 100 µM; in assay [6], more than 100 µM. For the same compound, in the assay on HepG2, the CC50 is more than 100 µM. Moreover, in assay [3], the inhibition result is “Active”.

Take `CNc1ccccc1-c1c[nH]nn1`: the IC50 in assay [4] is 1800 µM.

For the compound `c1ccc(SCc2c[nH]nn2)cc1`, the inhibition result in assay [5] is “inactive”.

With `Nc1cccc(-c2c[nH]nn2)c1`, the IC50 is 1500 µM in assay [4]; 4 µM in assay [1]; more than 100 µM in assay [7]; more than 100 µM in assay [2]; more than 100 µM in assay [6]. Further, the CC50 in the assay on HepG2 is more than 100 µM. Further, the inhibition result in assay [3] was “Active”.

`c1ccc(-c2cnnn2-c2ccccc2)cc1`: the inhibition result in assay [5] was “inactive”.

Regarding `O=C(O)CCc1ccccc1-c1c[nH]nn1`, the inhibition entry in assay [5] is “inactive”.

`Cc1ccc2[nH]nnc2c1`: the inhibition result in assay [5] is “inactive”.

In the case of `N#Cc1cccc(-c2c[nH]nn2)c1`, the IC50 in assay [4] is 2.8 µM; in assay [1] it was 0.029 µM; in assay [7] it was 2.9 µM; in assay [2], more than 100 µM; in assay [6] it was more than 100 µM. In addition, the CC50 with HepG2 is more than 100 µM. Besides, the inhibition result in assay [3] was “Active”.

As to `Cc1cccc(N)c1-c1c[nH]nn1`, the IC50 in assay [4] was 1200 µM.

In the case of `NCCc1ccccc1-c1c[nH]nn1`, the inhibition entry in assay [5] was “inactive”.

Take `c1ccc(-c2ccncn2)cc1`: the inhibition entry in assay [5] is “inactive”.

As to `Nc1ccccc1-c1c[nH]nn1`, the IC50 is 60 µM in assay [4]; 1.7 µM in assay [1]; more than 100 µM in assay [7]; more than 100 µM in assay [2]; more than 100 µM in assay [6]. Also, the CC50 in the assay on HepG2 is more than 100 µM. Besides, the inhibition result in assay [3] is “Active”.

Regarding `C1=C(c2c[nH]nn2)CCCC1`, in assay [5], the inhibition entry is “inactive”.

`Cc1ccc(Cl)cc1-c1c[nH]nn1`: the IC50 in assay [4] is 4.3 µM; in assay [1], 0.12 µM; in assay [7], 14 µM; in assay [2], more than 100 µM; in assay [6], more than 100 µM. Further, in the assay on HepG2, the CC50 is more than 100 µM. In assay [3], the inhibition result was “Active”.

For the compound `Cn1cc(-c2cccc(Cl)c2)nn1`, in assay [5], the inhibition result was “inactive”.

Consider `Clc1cccc(-c2cnnn2-c2ccccc2)c1`, for which the inhibition entry in assay [5] was “inactive”.

On to `CCn1ncc(-c2ccccc2)n1`, for which the inhibition entry in assay [5] is “inactive”.

`c1ccc(Cc2c[nH]nn2)cc1`: the inhibition entry in assay [5] is “inactive”.

As for `CCc1ccccc1-c1c[nH]nn1`, the IC50 in assay [4] is 230 µM; in assay [1], 13 µM; in assay [7], more than 100 µM; in assay [2], more than 100 µM; in assay [6], more than 100 µM. In the assay with HepG2, the CC50 was more than 100 µM. The inhibition result in assay [3] was “Active”.

On to `FC(F)(F)c1cc(-c2c[nH]nn2)ccn1`, for which the 50% inhibitory concentration (IC50) in assay [4] is 15 µM; in assay [1], 0.34 µM; in assay [7], 56 µM; in assay [2], more than 100 µM; in assay [6], more than 100 µM. Also, the CC50 in the assay on HepG2 was more than 100 µM. For the same compound, the inhibition entry in assay [3] is “Active”.

Turning to `c1ccc(Cn2cc(-c3ccccc3)nn2)cc1`, the inhibition result in assay [5] is “inactive”.

In the case of `O=[N+]([O-])c1cccc(-c2c[nH]nn2)c1`, the IC50 in assay [4] is 15 µM; in assay [1], 0.11 µM; in assay [7], 24 µM; in assay [2] it was more than 100 µM; in assay [6], more than 100 µM. Besides, in the assay with HepG2, the CC50 is more than 100 µM. Further, the inhibition result in assay [3] is “Active”.

Consider `Fc1ccccc1-c1c[nH]nn1`, for which the IC50 was 80 µM in assay [4]; 0.63 µM in assay [1]; 70 µM in assay [7]; more than 100 µM in assay [2]; more than 100 µM in assay [6]. The CC50 in the assay on HepG2 was more than 100 µM. The inhibition result in assay [3] was “Active”.

On to `Brc1cc(-c2c[nH]nn2)ccn1`, for which the IC50 was 3.3 µM in assay [4]; 0.05 µM in assay [1]; 2.9 µM in assay [7]; more than 100 µM in assay [2]; more than 100 µM in assay [6]. Also, the CC50 with HepG2 is more than 100 µM. In addition, the inhibition entry in assay [3] is “Active”.

For the compound `c1cc(-c2ccncc2)ccn1`, the inhibition entry in assay [5] was “inactive”.

In the case of `Cn1ncc(-c2ccccc2)n1`, the inhibition entry in assay [5] was “inactive”.

Take `Fc1ccc(-c2c[nH]nn2)cc1`: the IC50 in assay [4] was 190 µM; in assay [1] it was 2.1 µM; in assay [7], more than 100 µM; in assay [2], more than 100 µM; in assay [6], more than 100 µM.

As to `c1ccc2[nH]nnc2c1`, in assay [5], the inhibition entry is “inactive”.

For the compound `Fc1ccc(-c2cnnn2-c2ccccc2)cc1`, in assay [5], the inhibition result was “inactive”.

With `Cc1cccc(NC(=O)C(F)(F)F)c1-c1c[nH]nn1`, the IC50 in assay [4] is 3000 µM.

As to `c1ccc(Cn2nncc2-c2ccccc2)cc1`, the inhibition entry in assay [5] was “inactive”.

On to `COc1ccccc1-c1cnnn1-c1ccccc1`, for which the inhibition entry in assay [5] is “inactive”.

For the compound `Cc1cccc(-c2cnnn2-c2ccccc2)c1`, in assay [5], the inhibition result is “inactive”.
